Results taken from ChEMBL document CHEMBL1146690, “Design and synthesis of aminopropyl tetrahydroindole-based indolin-2-ones as selective and potent inhibitors of Src and Yes tyrosine kinase” (Bioorg Med Chem Lett, 2004).
pIC50: −log10 of the molar value.

Columns and labels:
[1] = target: Proto-oncogene tyrosine-protein kinase Src (Homo sapiens, UniProt P12931); experiment: Inhibitory activity against Src protein tyrosine kinase
How it was run: (§1)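 Enzymatic kinase inhibition run by previously reported methods. Each IC50 came from at least two separate tests with deviation under 20%, and the mean is reported.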

[2] = target: Tyrosine-protein kinase Fyn (Homo sapiens, UniProt P06241); experiment: Inhibitory activity against Fyn tyrosine kinase
[3] = target: Vascular endothelial growth factor receptor 2 (Homo sapiens, UniProt P35968); experiment: Inhibitory activity against Vascular endothelial growth factor receptor 2
[4] = target: Fibroblast growth factor receptor 1 (Homo sapiens, UniProt P11362); experiment: Inhibitory activity against Fibroblast growth factor receptor 1
[5] = target: Platelet-derived growth factor receptor beta (Homo sapiens, UniProt P09619); experiment: Inhibitory activity against PDGFRbeta tyrosine kinase; how it was run: as §1
[6] = target: Tyrosine-protein kinase Lck (Homo sapiens, UniProt P06239); experiment: Inhibitory activity against Lck tyrosine kinase
Tyrosine-protein kinase Lck, sequence (P06239 whole entry): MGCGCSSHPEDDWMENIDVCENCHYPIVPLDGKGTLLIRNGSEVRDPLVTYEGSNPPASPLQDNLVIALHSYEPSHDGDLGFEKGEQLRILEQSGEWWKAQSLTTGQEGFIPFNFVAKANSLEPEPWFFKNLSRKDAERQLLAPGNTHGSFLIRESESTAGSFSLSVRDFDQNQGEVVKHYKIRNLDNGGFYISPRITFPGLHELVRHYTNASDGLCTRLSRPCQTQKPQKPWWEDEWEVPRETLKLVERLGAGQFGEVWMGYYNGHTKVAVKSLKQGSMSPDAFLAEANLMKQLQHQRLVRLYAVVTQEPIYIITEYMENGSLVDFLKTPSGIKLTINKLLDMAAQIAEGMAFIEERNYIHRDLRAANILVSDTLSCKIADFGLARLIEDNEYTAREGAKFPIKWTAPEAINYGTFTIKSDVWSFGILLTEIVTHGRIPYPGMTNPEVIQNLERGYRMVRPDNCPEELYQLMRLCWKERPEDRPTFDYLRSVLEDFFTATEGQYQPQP

Tyrosine-protein kinase Fyn, sequence (P06241 whole entry): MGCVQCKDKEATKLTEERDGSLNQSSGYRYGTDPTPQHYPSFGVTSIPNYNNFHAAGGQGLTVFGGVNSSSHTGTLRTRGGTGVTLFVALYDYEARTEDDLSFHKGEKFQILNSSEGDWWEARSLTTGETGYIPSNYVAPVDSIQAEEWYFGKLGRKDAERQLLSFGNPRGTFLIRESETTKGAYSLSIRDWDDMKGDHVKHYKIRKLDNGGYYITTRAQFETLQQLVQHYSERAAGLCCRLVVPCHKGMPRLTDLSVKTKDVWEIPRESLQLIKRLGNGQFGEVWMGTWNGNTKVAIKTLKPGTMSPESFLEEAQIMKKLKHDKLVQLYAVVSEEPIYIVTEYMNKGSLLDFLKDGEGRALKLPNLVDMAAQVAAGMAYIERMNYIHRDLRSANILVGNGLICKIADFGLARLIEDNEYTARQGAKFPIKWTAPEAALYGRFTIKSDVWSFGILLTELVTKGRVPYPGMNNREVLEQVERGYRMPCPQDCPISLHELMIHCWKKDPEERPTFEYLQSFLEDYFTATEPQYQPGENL
Platelet-derived growth factor receptor beta, sequence (P09619 whole entry): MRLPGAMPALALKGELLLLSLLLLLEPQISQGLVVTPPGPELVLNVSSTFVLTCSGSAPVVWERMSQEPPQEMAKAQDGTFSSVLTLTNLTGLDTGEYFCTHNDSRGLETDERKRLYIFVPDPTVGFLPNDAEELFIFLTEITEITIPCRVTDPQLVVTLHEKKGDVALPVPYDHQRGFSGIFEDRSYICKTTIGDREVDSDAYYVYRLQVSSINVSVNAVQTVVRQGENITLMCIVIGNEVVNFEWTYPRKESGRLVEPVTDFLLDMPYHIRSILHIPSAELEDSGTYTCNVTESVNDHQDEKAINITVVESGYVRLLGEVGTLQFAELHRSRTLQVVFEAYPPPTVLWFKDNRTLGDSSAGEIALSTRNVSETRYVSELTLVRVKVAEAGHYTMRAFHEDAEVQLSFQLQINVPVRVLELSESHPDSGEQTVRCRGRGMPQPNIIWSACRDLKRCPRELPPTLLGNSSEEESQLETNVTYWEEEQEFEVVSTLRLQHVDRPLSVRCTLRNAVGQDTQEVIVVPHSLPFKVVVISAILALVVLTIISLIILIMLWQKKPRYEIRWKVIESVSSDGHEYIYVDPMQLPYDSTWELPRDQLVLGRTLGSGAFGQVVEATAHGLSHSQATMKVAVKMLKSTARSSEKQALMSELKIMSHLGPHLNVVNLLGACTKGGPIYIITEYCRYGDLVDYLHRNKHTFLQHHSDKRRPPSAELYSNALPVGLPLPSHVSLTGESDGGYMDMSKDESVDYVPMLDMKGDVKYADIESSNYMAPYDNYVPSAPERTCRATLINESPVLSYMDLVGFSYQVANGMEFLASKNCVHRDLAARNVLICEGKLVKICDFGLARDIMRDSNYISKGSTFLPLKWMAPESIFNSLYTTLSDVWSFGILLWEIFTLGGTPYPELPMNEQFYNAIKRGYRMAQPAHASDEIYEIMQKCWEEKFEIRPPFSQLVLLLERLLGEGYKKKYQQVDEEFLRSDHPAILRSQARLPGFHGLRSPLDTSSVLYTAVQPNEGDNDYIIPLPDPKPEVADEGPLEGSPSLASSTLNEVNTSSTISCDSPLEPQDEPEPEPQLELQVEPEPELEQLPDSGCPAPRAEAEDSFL
Vascular endothelial growth factor receptor 2, sequence (P35968 whole entry): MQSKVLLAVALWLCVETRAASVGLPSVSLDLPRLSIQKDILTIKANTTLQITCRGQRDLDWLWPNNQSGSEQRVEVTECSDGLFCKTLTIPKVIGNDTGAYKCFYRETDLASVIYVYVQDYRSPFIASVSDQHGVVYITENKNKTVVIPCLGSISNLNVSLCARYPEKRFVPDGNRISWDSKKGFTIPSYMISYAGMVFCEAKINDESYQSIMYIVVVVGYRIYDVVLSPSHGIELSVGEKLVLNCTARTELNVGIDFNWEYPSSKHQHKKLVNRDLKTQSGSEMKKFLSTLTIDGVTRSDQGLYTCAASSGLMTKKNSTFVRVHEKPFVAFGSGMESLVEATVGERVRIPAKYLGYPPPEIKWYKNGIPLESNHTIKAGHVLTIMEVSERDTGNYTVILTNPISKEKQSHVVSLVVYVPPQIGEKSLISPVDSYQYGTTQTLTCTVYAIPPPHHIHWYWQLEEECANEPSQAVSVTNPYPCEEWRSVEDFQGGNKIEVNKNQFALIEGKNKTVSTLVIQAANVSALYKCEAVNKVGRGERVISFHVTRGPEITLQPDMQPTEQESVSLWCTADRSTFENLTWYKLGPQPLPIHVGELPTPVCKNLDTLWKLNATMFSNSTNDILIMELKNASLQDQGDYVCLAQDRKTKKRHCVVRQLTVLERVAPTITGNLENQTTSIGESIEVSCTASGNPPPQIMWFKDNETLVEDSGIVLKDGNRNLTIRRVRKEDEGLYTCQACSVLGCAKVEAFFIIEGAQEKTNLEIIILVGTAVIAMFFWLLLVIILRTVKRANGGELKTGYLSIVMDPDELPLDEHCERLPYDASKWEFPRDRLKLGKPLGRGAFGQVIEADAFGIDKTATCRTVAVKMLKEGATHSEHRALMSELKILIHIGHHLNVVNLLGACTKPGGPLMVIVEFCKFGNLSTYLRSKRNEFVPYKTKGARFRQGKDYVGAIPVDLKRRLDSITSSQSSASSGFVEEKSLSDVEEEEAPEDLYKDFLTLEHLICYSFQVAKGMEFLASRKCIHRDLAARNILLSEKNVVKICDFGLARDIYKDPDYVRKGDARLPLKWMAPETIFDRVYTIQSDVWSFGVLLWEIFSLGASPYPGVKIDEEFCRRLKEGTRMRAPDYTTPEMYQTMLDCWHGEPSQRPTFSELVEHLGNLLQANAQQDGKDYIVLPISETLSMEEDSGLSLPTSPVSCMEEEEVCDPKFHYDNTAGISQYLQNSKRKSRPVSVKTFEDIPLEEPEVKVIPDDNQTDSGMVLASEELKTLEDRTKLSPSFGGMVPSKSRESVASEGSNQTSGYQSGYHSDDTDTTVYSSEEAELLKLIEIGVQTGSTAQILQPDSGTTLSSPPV
Fibroblast growth factor receptor 1, sequence (P11362 whole entry): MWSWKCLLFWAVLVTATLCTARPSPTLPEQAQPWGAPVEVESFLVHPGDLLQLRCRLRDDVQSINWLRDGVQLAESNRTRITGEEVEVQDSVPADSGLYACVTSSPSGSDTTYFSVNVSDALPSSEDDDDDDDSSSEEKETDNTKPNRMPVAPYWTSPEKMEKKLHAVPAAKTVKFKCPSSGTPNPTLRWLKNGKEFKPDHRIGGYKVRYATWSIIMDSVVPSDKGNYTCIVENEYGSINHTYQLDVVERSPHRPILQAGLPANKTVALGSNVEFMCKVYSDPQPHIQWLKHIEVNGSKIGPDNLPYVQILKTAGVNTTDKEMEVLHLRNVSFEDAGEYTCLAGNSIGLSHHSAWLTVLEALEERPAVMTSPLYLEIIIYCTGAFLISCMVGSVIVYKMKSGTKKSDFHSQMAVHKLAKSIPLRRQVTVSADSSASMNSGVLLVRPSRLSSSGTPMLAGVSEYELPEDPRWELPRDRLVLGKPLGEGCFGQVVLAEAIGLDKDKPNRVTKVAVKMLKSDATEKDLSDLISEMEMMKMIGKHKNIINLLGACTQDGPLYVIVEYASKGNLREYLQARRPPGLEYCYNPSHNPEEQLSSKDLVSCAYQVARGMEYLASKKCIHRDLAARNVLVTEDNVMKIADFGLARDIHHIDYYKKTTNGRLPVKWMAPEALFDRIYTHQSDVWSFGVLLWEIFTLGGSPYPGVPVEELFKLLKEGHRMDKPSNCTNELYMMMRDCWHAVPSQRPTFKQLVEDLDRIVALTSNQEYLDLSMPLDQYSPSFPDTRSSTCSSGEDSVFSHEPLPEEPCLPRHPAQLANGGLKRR
Proto-oncogene tyrosine-protein kinase Src, sequence (P12931 2-536 limits assumed): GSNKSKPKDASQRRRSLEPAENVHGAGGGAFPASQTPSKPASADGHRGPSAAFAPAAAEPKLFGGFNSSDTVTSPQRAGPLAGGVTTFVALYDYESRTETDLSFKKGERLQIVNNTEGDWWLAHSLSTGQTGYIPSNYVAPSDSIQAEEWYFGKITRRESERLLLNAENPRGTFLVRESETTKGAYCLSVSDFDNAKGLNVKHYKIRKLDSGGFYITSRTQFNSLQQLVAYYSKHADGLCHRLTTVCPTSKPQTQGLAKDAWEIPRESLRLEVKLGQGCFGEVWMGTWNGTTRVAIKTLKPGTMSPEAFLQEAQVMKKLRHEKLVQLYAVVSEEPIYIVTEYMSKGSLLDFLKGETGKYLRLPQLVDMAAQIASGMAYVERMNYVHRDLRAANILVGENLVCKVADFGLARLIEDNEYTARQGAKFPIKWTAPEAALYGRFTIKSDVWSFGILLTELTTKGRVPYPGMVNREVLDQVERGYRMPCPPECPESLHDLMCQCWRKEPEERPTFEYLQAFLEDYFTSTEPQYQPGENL

pIC50 [1] | pIC50 [2] | pIC50 [3] | pIC50 [4] | pIC50 [5] | pIC50 [6] | SMILES
6.52 |  |  |  |  |  | CNS(=O)(=O)c1ccc2c(c1)/C(=C/c1[nH]c3c(c1CCC(=O)N1CCN(C)CC1)CCCC3)C(=O)N2
7.15 | 6.30 | 6.30 | 7.10 | < 4.70 | 6.22 | CCOC(=O)CN1CCN(CCCc2c(/C=C3\C(=O)Nc4ccc(S(=O)(=O)NC)cc43)[nH]c3c2CCCC3)CC1
6.40 |  |  |  |  |  | CNS(=O)(=O)c1ccc2c(c1)/C(=C/c1[nH]c3c(c1CCCN1CCN(C(=O)CO)CC1)CCCC3)C(=O)N2
6.15 |  |  |  |  |  | CN(C)CCCc1c(/C=C2\C(=O)Nc3ccc(C(=O)O)cc32)[nH]c2c1CCCC2
5.64 |  |  |  |  |  | CN(C)CCCc1c(/C=C2\C(=O)Nc3ccc(-c4ccccc4)cc32)[nH]c2c1CCCC2
7.70 | 6.40 | 6.40 | 6.70 | 5.10 | 7.00 | CNS(=O)(=O)c1ccc2c(c1)/C(=C/c1[nH]c3c(c1CCCN1CCN(CC(=O)O)CC1)CCCC3)C(=O)N2
6.52 |  |  |  |  |  | CNS(=O)(=O)c1ccc2c(c1)/C(=C/c1[nH]c3c(c1CCCN1CCN(C(C)=O)CC1)CCCC3)C(=O)N2
5.00 |  |  |  |  |  | CCS(=O)(=O)Cc1ccc2c(c1)/C(=C/c1[nH]c3c(c1CCCN(C)C)CCCC3)C(=O)N2
6.00 |  |  |  |  |  | COc1ccc2c(c1)/C(=C/c1[nH]c3c(c1CCCN(C)C)CCCC3)C(=O)N2
7.15 | 6.10 | 6.52 | 5.92 | 5.00 | 6.15 | CNS(=O)(=O)c1ccc2c(c1)/C(=C/c1[nH]c3c(c1CCCN1CCN(C)CC1)CCCC3)C(=O)N2
6.40 |  |  |  |  |  | CCS(=O)(=O)c1ccc2c(c1)/C(=C/c1[nH]c3c(c1CCC(=O)O)CCCC3)C(=O)N2
6.10 |  |  |  |  |  | CCC(=O)N1CCN(CCCc2c(/C=C3\C(=O)Nc4ccc(S(=O)(=O)CC)cc43)[nH]c3c2CCCC3)CC1
6.30 |  |  |  |  |  | CCS(=O)(=O)c1ccc2c(c1)/C(=C/c1[nH]c3c(c1CCC(=O)N1CCN(C)CC1)CCCC3)C(=O)N2
7.22 |  | 5.64 | 5.77 | 4.74 |  | CNS(=O)(=O)c1ccc2c(c1)/C(=C/c1[nH]c3c(c1CCCN1CCOCC1)CCCC3)C(=O)N2
7.15 | 6.22 |  |  | 5.64 | 6.15 | CCS(=O)(=O)c1ccc2c(c1)/C(=C/c1[nH]c3c(c1CCCN1CCC(O)CC1)CCCC3)C(=O)N2
6.64 |  |  |  |  |  | CC(C)NS(=O)(=O)c1ccc2c(c1)/C(=C/c1[nH]c3c(c1CCCN(C)C)CCCC3)C(=O)N2
6.70 |  |  |  |  |  | CNS(=O)(=O)c1ccc2c(c1)/C(=C/c1[nH]c3ccccc3c1CCCN(C)C)C(=O)N2
5.59 |  |  |  |  |  | CN(C)CCCc1c(/C=C2\C(=O)Nc3ccc(S(=O)(=O)N(C)C)cc32)[nH]c2c1CCCC2
7.15 | 6.40 | 6.10 | 6.40 | 4.89 | 6.40 | CCS(=O)(=O)c1ccc2c(c1)/C(=C/c1[nH]c3c(c1CCCN1CCN(CC(=O)O)CC1)CCCC3)C(=O)N2
7.40 | 6.70 | 6.52 | 7.10 | 5.29 |  | CCS(=O)(=O)c1ccc2c(c1)/C(=C/c1[nH]c3c(c1CCC(N)=O)CCCC3)C(=O)N2
6.30 |  |  |  |  |  | CN(C)CCCc1c(/C=C2\C(=O)Nc3ccc(F)cc32)[nH]c2c1CCCC2
6.64 |  |  |  |  |  | CC(C)S(=O)(=O)c1ccc2c(c1)/C(=C/c1[nH]c3c(c1CCCN(C)C)CCCC3)C(=O)N2

pIC50 [1] | pIC50 [2] | pIC50 [3] | pIC50 [4] | pIC50 [5] | pIC50 [6] | SMILES
5.92 |  |  |  |  |  | CN(C)CCCc1c(/C=C2\C(=O)Nc3ccc(S(=O)(=O)NCc4ccc(F)cc4)cc32)[nH]c2c1CCCC2
5.68 |  |  |  |  |  | CNS(=O)(=O)c1ccc2c(c1)/C(=C/c1cc3c([nH]1)CCCC3)C(=O)N2
5.48 |  |  |  |  |  | CN(C)CCCc1c(/C=C2\C(=O)Nc3ccccc32)[nH]c2c1CCCC2
7.00 | 7.22 | 5.96 | 6.15 | 5.48 | 5.80 | CNS(=O)(=O)c1ccc2c(c1)/C(=C/c1[nH]c3c(c1CCCN(C)C)CCCC3)C(=O)N2
6.68 | 5.92 | 5.59 |  | 4.96 | 6.22 | CCS(=O)(=O)c1ccc2c(c1)/C(=C/c1[nH]c3c(c1CCCN1CCN(C)CC1)CCCC3)C(=O)N2
6.62 |  |  |  |  |  | CN(C)CCCc1c(/C=C2\C(=O)Nc3ccc(S(=O)(=O)NCCO)cc32)[nH]c2c1CCCC2
6.70 |  |  |  |  |  | CNS(=O)(=O)c1ccc2c(c1)/C(=C/c1[nH]c3c(c1CCCN1CCNCC1)CCCC3)C(=O)N2
7.30 | 6.70 | 5.15 | 5.47 | 5.33 | 6.52 | CNS(=O)(=O)c1ccc2c(c1)/C(=C/c1[nH]c3c(c1CCCN1CCC(O)CC1)CCCC3)C(=O)N2
7.15 | 5.85 | 7.00 | 6.40 |  | 6.10 | CCS(=O)(=O)c1ccc2c(c1)/C(=C/c1[nH]c3c(c1CN1CCOCC1)CCCC3)C(=O)N2
7.52 | 7.00 | 6.40 | 6.22 | 5.25 | 6.40 | CNS(=O)(=O)c1ccc2c(c1)/C(=C/c1[nH]c3c(c1CCCN1CCN(CCO)CC1)CCCC3)C(=O)N2
6.22 |  |  |  |  |  | CN(C)CCCc1c(/C=C2\C(=O)Nc3ccc(S(N)(=O)=O)cc32)[nH]c2c1CCCC2
6.66 |  |  |  |  |  | CCS(=O)(=O)c1ccc2c(c1)/C(=C/c1[nH]c3c(c1CCCN1CCN(C(=O)CO)CC1)CCCC3)C(=O)N2
6.52 |  |  |  |  |  | CN(C)CCCc1c(/C=C2\C(=O)Nc3ccc(S(=O)(=O)Nc4ccccc4Cl)cc32)[nH]c2c1CCCC2
6.00 |  |  |  |  |  | CNS(=O)(=O)c1ccc2c(c1)/C(=C/c1[nH]c(C)c(C)c1CCCN(C)C)C(=O)N2
7.15 | 6.40 | 6.40 | 5.96 | 5.05 | 6.30 | CCS(=O)(=O)c1ccc2c(c1)/C(=C/c1[nH]c3c(c1CCCN1CCN(CCO)CC1)CCCC3)C(=O)N2
6.52 |  |  |  |  |  | CCOC(=O)N1CCN(CCCc2c(/C=C3\C(=O)Nc4ccc(S(=O)(=O)NC)cc43)[nH]c3c2CCCC3)CC1
6.82 |  |  |  |  |  | CCS(=O)(=O)c1ccc2c(c1)/C(=C/c1[nH]c3c(c1CCCN1CCOCC1)CCCC3)C(=O)N2
6.15 |  |  |  |  |  | CCS(=O)(=O)c1ccc2c(c1)/C(=C/c1cc3c([nH]1)CCCC3)C(=O)N2
7.22 | 6.52 | 5.57 | 6.40 | 5.60 | 6.70 | CCS(=O)(=O)c1ccc2c(c1)/C(=C/c1[nH]c3c(c1CCCN(C)C)CCCC3)C(=O)N2
6.52 |  |  |  |  |  | CN(C)CCCc1c(/C=C2\C(=O)Nc3ccc(S(C)(=O)=O)cc32)[nH]c2c1CCCC2
6.40 |  |  |  |  |  | CCS(=O)(=O)c1ccc2c(c1)/C(=C/c1[nH]c3c(c1CCCN1CCN(C(C)=O)CC1)CCCC3)C(=O)N2

SMILES | pIC50 [1] | pIC50 [2] | pIC50 [3] | pIC50 [4] | pIC50 [5] | pIC50 [6]
CNS(=O)(=O)c1ccc2c(c1)/C(=C/c1[nH]c3c(c1CN1CCOCC1)CCCC3)C(=O)N2 | 8.00 | 6.40 | 7.22 | 6.70 |  | 7.10
CNS(=O)(=O)c1ccc2c(c1)/C(=C/c1[nH]c3c(c1CCC(N)=O)CCCC3)C(=O)N2 | 7.52 | 7.30 | 6.30 | 7.15 | 5.18 | 7.00
